NTR1 ag = activates human neurotensin receptor 1. NTR1-U2OS beta-arrestin-GFP spot imaging, agonist mode. P30989. activation, % at 20 µM. hit rate 0.17% among 330,000. AID 493036;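 active = activation at or above 40% of the spot to cytoplasm intensity ratio, with at least 20 cells analyzed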
PREPL inh = inhibits the human prolyl oligopeptidase-like enzyme. Q4J6C6. recombinant PREPL, fluorescence polarization activity-based probe. inhibition, % at 5.96 µM. hit rate 0.68% among 320,000; in the data active = inhibition above about 43%
HTR2A ag = mouse HTR2A agonism via beta-arrestin recruitment; CHO-K1 mHTR2A beta-arrestin complementation, luminescence; percent of 30 µM serotonin response; activation, % at 7.6 µM; hit rate 0.66% among 360,000;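 active = activation above a run cutoff, the mean activation of all tested compounds plus 3 SD, cut at about 14% in these data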
Target sequence (P35363 whole entry, looked up): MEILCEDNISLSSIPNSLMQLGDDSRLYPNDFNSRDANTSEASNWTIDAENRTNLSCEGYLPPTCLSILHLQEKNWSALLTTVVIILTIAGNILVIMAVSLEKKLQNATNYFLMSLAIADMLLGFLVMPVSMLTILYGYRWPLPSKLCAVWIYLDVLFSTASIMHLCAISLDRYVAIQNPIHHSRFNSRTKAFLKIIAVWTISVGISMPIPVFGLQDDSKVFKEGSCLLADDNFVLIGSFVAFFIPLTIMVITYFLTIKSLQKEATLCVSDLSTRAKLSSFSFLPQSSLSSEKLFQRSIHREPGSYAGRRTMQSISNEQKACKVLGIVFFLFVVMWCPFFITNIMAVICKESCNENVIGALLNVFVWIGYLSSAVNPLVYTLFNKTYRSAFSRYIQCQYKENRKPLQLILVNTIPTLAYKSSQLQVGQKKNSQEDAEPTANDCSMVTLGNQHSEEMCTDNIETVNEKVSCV
MC4R antag cAMP = antagonists of human melanocortin 4 receptor (MC4R); P32245; MC4R-expressing cells, MTII-stimulated cAMP, LANCE TR-FRET; inhibition, % at 6.5 µM; hit rate 0.48% among 360,000; AID 540295;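 active = inhibition above its plate's cutoff, the mean of tested wells on that plate plus 3 SD, cut at about 29% in these data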
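Assay system: U2OS-MC4R stable cell line; Also added: Melanotan II; Technique: Eu-cAMP/anti-cAMP TR-FRET, emission 671 nm; Times: 30-min compound, 1-h challenge, 1-h detection, room temperature.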
Hep lipid drop = modulators of hepatic lipid droplet formation | inhibition, % at 6.5 µM | hit rate 0.4% among 240,000 | AML12 mouse hepatocytes, oleate lipid droplets, BODIPY imaging;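 active = lipid droplet intensity inhibited by at least 50%, with more than 500 cells counted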
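System: AML12 hepatocytes (mouse). Probe or stimulus: oleic acid at 100 µM to induce lipid droplet formation. Times: overnight treatment with compound plus oleate. Detection: Image-based BODIPY and DAPI two-channel analysis. Evaluation: percent inhibition of filter-corrected integrated lipid droplet intensity per well.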
MC4R ag barr = human MC4R agonism via beta-arrestin. P32245. U2OS MC4R beta-arrestin complementation, luminescence; percent of melanotan II response, DMSO zero. activation, % at 8.9 µM. hit rate 0.98% among 360,000;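 active = activation above a per-plate cutoff, the mean activation of sample wells on that plate plus 3 SD, cut at about 8% in these data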
U2OS cAMP counter = counter-screen for MC4R antagonists: nonselective cAMP signaling inhibitors. parental U2OS, forskolin cAMP, LANCE TR-FRET. shares compounds with MC4R antag cAMP. inhibition, % at 6.5 µM. hit rate 26% among 1,600;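 active = mean inhibition over triplicates above the low-control well mean plus 3 SD, set per campaign, cut at about 13% in these data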;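 also: signal is single emission at 671 nm which falls as cellular cAMP rises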
MC4R antag conf = human MC4R cAMP antagonism confirmation; shares compounds with MC4R antag cAMP; MC4R-expressing cells, MTII-stimulated cAMP, TR-FRET; inhibition, % at 6.5 µM; hit rate 27% among 1,600; AID 602195; in the data active = inhibition above about 29%
Large screens that a line does not name were inactive (follow-up assays come after a bar, where shown). The list is not random: actives were taken first. Their share in the collection is about 2.7%.

COc1ccc(-c2c3c([nH]c(=S)c2C#N)CCC3)cc1	MC4R antag cAMP 88.0 (no result: NTR1 ag, PREPL inh) | U2OS cAMP counter 20.1 | MC4R antag conf 35.3
CN(Cc1ccccc1)C(=O)c1[nH]cnc1C(=O)NCC(=O)OCc1ccccc1	none
COc1cccc(C(=O)Nc2nc(-c3ccncc3)cs2)c1	none
COc1ccc(S(=O)(=O)N(C)C)cc1NC(=O)COC(=O)c1nn(C)c(=O)c2ccccc12	MC4R antag cAMP 34 | U2OS cAMP counter inactive | MC4R antag conf inactive
O=C(NCc1nc(-c2ccccc2)no1)Nc1ccc(F)cc1	none
CC1(C(=O)NS(=O)(=O)Cc2ccccc2)CCN1C(=O)CCc1ccccc1 (stereo unspecified)	none (no result: NTR1 ag, PREPL inh, Hep lipid drop)
CC(C)C[C@H](NC(=O)c1[nH]cnc1C(=O)Nc1ccc(CNC(=O)OC(C)(C)C)cc1)C(=O)OCc1ccccc1	MC4R antag cAMP 61 | U2OS cAMP counter 18 | MC4R antag conf 37
CCOC(=O)Cc1csc(NC(=O)CSc2nnc(-c3ccc(NS(=O)(=O)CC)cc3)o2)n1	MC4R antag cAMP 29.5 (no result: Hep lipid drop) | U2OS cAMP counter inactive | MC4R antag conf inactive
Cn1c(=O)cc(N)n(Cc2ccccc2)c1=O	none
O=c1oc(-c2ccccc2)c(-c2ccccc2)c2ccccc12	none (no result: NTR1 ag, PREPL inh, Hep lipid drop)
Cc1ccc(NC(=O)CN2C(=O)CNC2=O)cc1	none
COC(=O)COc1ccc2cc(-c3ccccc3)c(=O)oc2c1	MC4R antag cAMP 39.6 | U2OS cAMP counter 24.0 | MC4R antag conf 55.8
CC(CCc1ccccc1)NC(=O)CN1CCSc2ccccc21 (stereo unspecified)	MC4R antag cAMP 31 | U2OS cAMP counter inactive | MC4R antag conf inactive
COc1ccc(-n2c(=S)[nH]c3cc(C(=O)Nc4ccc(F)cc4)ccc3c2=O)c(OC)c1	none
O=C1CCCN1c1ccc(S(=O)(=O)Nc2cccnc2)cc1	MC4R antag cAMP 29 | U2OS cAMP counter inactive | MC4R antag conf inactive
O=C(COC(=O)/C=C/c1ccco1)NC1CCCCC1	none (no result: Hep lipid drop)
C=CC[C@@H](CC(=O)N(CCO)Cc1ccccc1)C(=O)NC[C@H](OC(=O)[C@@H](CC=C)Cc1ccc(F)cc1)c1ccccc1	MC4R antag cAMP 35 (no result: Hep lipid drop) | U2OS cAMP counter inactive | MC4R antag conf inactive
CC(C)Cc1nc2oc3c(Cl)ncnc3c2c2c1CCCC2	MC4R antag cAMP 46.2 | U2OS cAMP counter 13.9 | MC4R antag conf 31.8
CNS(=O)(=O)c1cccc(C(=O)OCC(=O)c2ccc3[nH]c(=O)[nH]c3c2)c1	none (no result: Hep lipid drop)
Cc1ccc(S(=O)(=O)N2CCC(C(=O)OC3CCOC3=O)CC2)cc1C (stereo unspecified)	MC4R antag cAMP 39.6 (no result: Hep lipid drop) | U2OS cAMP counter 19.2 | MC4R antag conf 41.0
C=CCN(c1nc(C)c(Br)c(OC)n1)S(=O)(=O)c1ccc(C)cc1	none
COc1ccc(S(=O)(=O)N(CC(=O)NC2CCCCC2)c2ccc(F)cc2)cc1	none
CC(=O)Nc1ccc(NC(=O)CSc2nnc(-c3cccs3)n2N)cc1	none (no result: Hep lipid drop)
CCCC1=[N+](CC(=O)c2ccccc2)CCn2cccc21	MC4R antag cAMP 29 | U2OS cAMP counter inactive | MC4R antag conf inactive
CCOC(=O)C1=C(C)NC(C)=C(C(=O)OCC)C1C(=O)OCC(=O)NCc1ccco1	none (no result: Hep lipid drop)
O=C(O)C(Cc1c[nH]c2ccccc12)NS(=O)(=O)c1cccc(Cl)c1Cl (stereo unspecified)	MC4R antag cAMP 29 (no result: Hep lipid drop) | U2OS cAMP counter inactive | MC4R antag conf inactive
COc1ccc(C(=O)N/C(=C\c2ccc3c(c2)OCO3)C(=O)NCCc2nc3ccccc3[nH]2)cc1	MC4R antag cAMP 29.0 | U2OS cAMP counter inactive | MC4R antag conf inactive
CC1CCc2nc(NC(=O)CN3CCN(c4ccccc4)CC3)sc2C1 (stereo unspecified)	none
CCN(c1ccccc1)S(=O)(=O)c1ccc(OC)c(NC(=O)Cn2cnc3c2c(=O)n(C)c(=O)n3C)c1	MC4R antag cAMP 41.4 | U2OS cAMP counter inactive | MC4R antag conf inactive
CCOc1ccccc1NC(=O)COC(=O)CNS(=O)(=O)c1ccc(C)cc1	MC4R antag cAMP 30.9 | U2OS cAMP counter 17.2 | MC4R antag conf 35.3
CCN(C(=O)CSc1nc2ccccc2c(=O)n1-c1cccc(C)c1)C1CCS(=O)(=O)C1 (stereo unspecified)	none
CCCCCCCCCCCCCCCCn1cc[n+](CC(C)=O)c1	MC4R antag cAMP 29, MC4R ag barr 16 (no result: NTR1 ag, PREPL inh) | U2OS cAMP counter inactive | MC4R antag conf 33
CC(OC(=O)c1cccc(N2C(=O)c3ccccc3C2=O)c1)C(=O)Nc1ccc(N(C)C)cc1 (stereo unspecified)	MC4R antag cAMP 33 | U2OS cAMP counter inactive | MC4R antag conf inactive
Cc1ccc2nc(Cl)c3cc(C(=O)N(CCN(C)C)Cc4ccco4)sc3c2c1	none
COC(=O)CSc1nn(-c2ccc(F)cc2)c(=S)s1	none
Cc1cccc(C)c1NC(=O)COC(=O)CSc1nnc(N)s1	none
NC(=S)Nc1cccc(F)c1	MC4R antag cAMP 28.8 | U2OS cAMP counter inactive | MC4R antag conf inactive
COC(=O)CSc1nnc(-c2ccc(S(=O)(=O)NCc3cccs3)cc2)o1	MC4R antag cAMP 43.0 (no result: Hep lipid drop) | U2OS cAMP counter 17.4 | MC4R antag conf 44.0
Cc1ccc(CNC(=O)CN(C(=O)C2(C)CC(=O)N=C3C=CC=CN32)c2ccccc2F)cc1 (stereo unspecified)	none
COc1ccccc1C(=O)Nc1ccc(NC(=O)C2CCCCC2)nc1	MC4R antag cAMP 31 | U2OS cAMP counter inactive | MC4R antag conf inactive
COc1ccc(CNCCC(c2ccc(OC)cc2)c2ccccc2OC)cc1 (stereo unspecified)	none
CCC[C@@H](CN1CCC[C@H]1CN1C(N)=NC[C@H]1CC(C)C)N1C[C@@H](Cc2ccccc2)N(CCc2ccc(Cl)c(Cl)c2)C1=N	MC4R antag cAMP 29 (no result: Hep lipid drop) | U2OS cAMP counter inactive | MC4R antag conf 39
O=C(COC(=O)c1cccc(S(=O)(=O)NCc2ccccc2)c1)NCC1CCCO1 (stereo unspecified)	none
C#CCOCCOCCOCCNc1nc(N2CCN(C(=O)CCCCCCCCCCNC(=O)Cn3cc(C[C@@H](C)O)nn3)CC2)nc(N2CCN(C(=O)CCCCCCCCCCNC(=O)[C@@H]([C@H](C)CC)n3cc(CCCCCN)nn3)CC2)n1	none (no result: Hep lipid drop)
O=C(NC1CC1)c1ccc2sc([C@H]3C[C@H](O)[C@@H](CO)O3)nc2c1	none (no result: NTR1 ag, PREPL inh, Hep lipid drop)
O=C1C=CC(=O)N1CCNc1ncc(C(F)(F)F)cc1Cl	MC4R antag cAMP 53 (no result: PREPL inh) | U2OS cAMP counter inactive | MC4R antag conf inactive
O=S(=O)(c1ccccc1Cl)N1CCCC(c2nc(-c3cccnc3)no2)C1 (stereo unspecified)	none
O=C(Cn1cc(C(F)(F)F)ccc1=O)NC(c1ccccc1)c1ccccc1	MC4R antag cAMP 36 | U2OS cAMP counter inactive | MC4R antag conf inactive
